Source: PubChem BioAssay
Most compounds without a hit are left out; they make up all but 4.8% or so of the library.
GRIN3A LBD mod – binders of NR3A ligand-binding domain, primary screen, biophysical, differential scanning fluorimetry, uHTS; NR3A LBD differential scanning fluorimetry, Tm shift; 0% = protein alone, 100% = glycine-bound protein; Tm shift relative to glycine control, % at 25 µM; actives 2.5% (n = 340,000); AID 1259313, 2017;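 active = melting temperature shift of at least 10% of the positive control shift, at one fixed dose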
PAFAH2 FP inh – PAFAH2 enzyme inhibitors, primary screen, biochemical, fluorescence polarization, human; recombinant PAFAH2, FP-rhodamine activity probe; inhibition, % at 3.39 µM; actives 0.99% (n = 340,000);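 active = inhibition above the mean over all tested compounds plus 3 SD, cut at about 30% in these data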;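 note: inhibitors block probe labeling of enzyme so polarization drops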
PAFAH1B3 inh – PAFAH1B3 enzyme inhibitors, primary screen, biochemical, fluorescence polarization, human | Platelet-activating factor acetylhydrolase IB subunit alpha1 (Homo sapiens), Q15102 | recombinant PAFAH1B3, FP-rhodamine probe | inhibition, % at 3.39 µM | actives 0.28% (n = 340,000) | AID 492972, 2010;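 active = inhibition above the screen-wide average of all tested compounds plus 3 SD, cut at about 25% in these data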
PAFAH1B2 FP inh – PAFAH1B2 enzyme inhibitors, primary screen, biochemical, fluorescence polarization, human; actives 1.2% (n = 340,000); Platelet-activating factor acetylhydrolase IB subunit alpha2 (Homo sapiens), P68402; recombinant PAFAH1B2, FP-rhodamine activity probe; AID 492953, 2010; inhibition, % at 3.39 µM;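 active = inhibition above the mean of all tested compounds plus 3 SD, cut at about 24% in these data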
Target sequence (P68402 whole entry, looked up): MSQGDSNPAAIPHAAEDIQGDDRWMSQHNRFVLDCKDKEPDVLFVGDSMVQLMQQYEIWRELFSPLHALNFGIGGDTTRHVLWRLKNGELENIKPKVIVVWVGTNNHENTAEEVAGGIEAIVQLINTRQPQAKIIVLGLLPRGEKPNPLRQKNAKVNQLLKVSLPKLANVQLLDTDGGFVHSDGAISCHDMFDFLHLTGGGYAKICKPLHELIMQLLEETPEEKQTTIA
pPAFAH inh – pPAFAH enzyme inhibitors, primary screen, biochemical, fluorescence polarization, human; AID 463082, 2010; recombinant pPAFAH, FP-rhodamine probe fluorescence polarization; Platelet-activating factor acetylhydrolase (Homo sapiens), Q13093; inhibition, % at 3.39 µM; actives 1.5% (n = 330,000);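 active = inhibition above the mean inhibition across the screen plus 3 SD, cut at about 25% in these data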;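 note: inhibitors block binding of the rhodamine activity-based probe so polarization drops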
Target sequence (Q13093 whole entry, looked up): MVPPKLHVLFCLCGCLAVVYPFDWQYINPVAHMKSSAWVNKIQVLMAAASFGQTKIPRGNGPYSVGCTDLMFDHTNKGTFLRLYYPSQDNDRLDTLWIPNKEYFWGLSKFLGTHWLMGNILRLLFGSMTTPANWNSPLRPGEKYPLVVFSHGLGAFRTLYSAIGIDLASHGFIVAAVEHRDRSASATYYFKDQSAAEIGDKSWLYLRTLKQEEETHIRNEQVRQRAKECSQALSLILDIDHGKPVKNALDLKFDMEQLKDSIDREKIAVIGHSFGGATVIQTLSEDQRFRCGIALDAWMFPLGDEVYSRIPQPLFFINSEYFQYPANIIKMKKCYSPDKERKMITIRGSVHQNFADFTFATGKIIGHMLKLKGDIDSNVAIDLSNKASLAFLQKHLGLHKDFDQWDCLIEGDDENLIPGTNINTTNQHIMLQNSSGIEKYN
UCH37 DUB inh – inhibitors of human UCH37 deubiquitinase, primary screen, biochemical, Ub-AMC cleavage, fluorescence | actives 0.33% (n = 330,000) | inhibition, % (test concentration not listed) | Ubiquitin carboxyl-terminal hydrolase isozyme L5 (Homo sapiens), Q9Y5K5 | purified proteasome/UCH37;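 active = mean inhibition over replicate wells above about 20%, limit read from the data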
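Material: Human UCH37 enzyme supplied as purified proteasome complex | Schedule: 30 min preincubation with enzyme, 25 min cleavage at room temperature | Detection: AMC fluorescence 355/460 nm | Measure: % inhibition of Ub-AMC cleavage fluorescence | Controls: Wells without proteasome as full block, compound-free enzyme plus substrate as uninhibited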
Hits are given with their value.

How did CC(CC(=O)NC12CC3CC(CC(C3)C1)C2)=NNC(=O)Cc1cccs1 do in these assays?
UCH37 DUB inh: inactive

What do the screens show for `Nc1ccc2c(c1)Cc1cc(N)c(Cl)cc1-2`?
GRIN3A LBD mod: inactive; PAFAH2 FP inh: inactive; PAFAH1B3 inh: inactive; PAFAH1B2 FP inh: inactive

What do the screens show for `CC(=O)NS(=O)(=O)c1ccc(NC(=O)C2c3ccccc3Oc3ccccc32)cc1`?
GRIN3A LBD mod: 11; PAFAH2 FP inh: inactive; PAFAH1B3 inh: inactive; PAFAH1B2 FP inh: inactive; pPAFAH inh: inactive; UCH37 DUB inh: inactive

How did COc1cccc(C2NC(c3cccc(OC)c3O)C(C)C(=O)C2C)c1O (stereo not given) do in these assays?
GRIN3A LBD mod: inactive; PAFAH2 FP inh: inactive; PAFAH1B3 inh: inactive; PAFAH1B2 FP inh: inactive; pPAFAH inh: inactive; UCH37 DUB inh: inactive

What do the screens show for `O=C(COC(=O)Cc1ccsc1)Nc1ccccc1`?
GRIN3A LBD mod: inactive; PAFAH2 FP inh: inactive; PAFAH1B3 inh: inactive; PAFAH1B2 FP inh: inactive; pPAFAH inh: 27; UCH37 DUB inh: inactive

What do the screens show for `C(=NNc1nccc(-c2cccnc2)n1)c1ccccc1`?
UCH37 DUB inh: inactive

Results for COC(CNS(=O)(=O)c1ccc(Cl)cc1)c1ccccc1 (stereo not given) ?
GRIN3A LBD mod: inactive; PAFAH2 FP inh: inactive; PAFAH1B3 inh: inactive; PAFAH1B2 FP inh: inactive; pPAFAH inh: inactive; UCH37 DUB inh: inactive

Results for CC(=O)Nc1ccc(NC(=O)c2ccc(COc3ccccc3)cc2)cc1 ?
GRIN3A LBD mod: 10.4; PAFAH2 FP inh: inactive; PAFAH1B3 inh: inactive; PAFAH1B2 FP inh: inactive; pPAFAH inh: inactive; UCH37 DUB inh: inactive

Results for COC(=O)NN=Cc1cc(Cl)c(OCc2ccccc2F)c(OC)c1 ?
UCH37 DUB inh: inactive

How did COc1ccc(CCn2c(C)cc(C(=O)CSc3nnc(N)s3)c2C)cc1 do in these assays?
GRIN3A LBD mod: inactive; PAFAH2 FP inh: inactive; PAFAH1B3 inh: inactive; PAFAH1B2 FP inh: inactive; pPAFAH inh: inactive; UCH37 DUB inh: inactive

How did CNC(=O)C1CCN(S(=O)(=O)c2c(C)noc2/C=C/c2ccc(C)cc2)CC1 do in these assays?
GRIN3A LBD mod: 79.3; PAFAH2 FP inh: inactive; PAFAH1B3 inh: inactive; PAFAH1B2 FP inh: inactive; pPAFAH inh: inactive; UCH37 DUB inh: inactive

Results for COc1ccc(N=c2ssnc2Cl)cc1 ?
GRIN3A LBD mod: 22; PAFAH2 FP inh: inactive; PAFAH1B3 inh: inactive; PAFAH1B2 FP inh: inactive; pPAFAH inh: inactive; UCH37 DUB inh: inactive

How did O=c1cc2c(=O)oc3cc(O)c(O)oc3c2c(O)c1O do in these assays?
GRIN3A LBD mod: inactive; PAFAH2 FP inh: 62; PAFAH1B3 inh: 79; PAFAH1B2 FP inh: 30; UCH37 DUB inh: inactive

How did C=CCN1C(=O)C(Cc2ccc(Br)cc2)SC1=NN=Cc1ccco1 (stereo not given) do in these assays?
UCH37 DUB inh: inactive

Results for CCCCCCCC/C=C\CCCCCCCC(=O)NCCO ?
GRIN3A LBD mod: 10; PAFAH2 FP inh: inactive; PAFAH1B3 inh: inactive; PAFAH1B2 FP inh: inactive; pPAFAH inh: inactive; UCH37 DUB inh: inactive

How did COc1ccc(NC(=O)CCN2C(=O)C3CC=C(Cl)CC3C2=O)cc1 (stereo not given) do in these assays?
GRIN3A LBD mod: 32; PAFAH2 FP inh: inactive; PAFAH1B3 inh: inactive; PAFAH1B2 FP inh: inactive; pPAFAH inh: inactive; UCH37 DUB inh: inactive

How did CC1=C(C(=O)Nc2ccccc2)C(c2ccc(C)o2)n2c(sc(=Cc3ccccc3)c2=O)=N1 (stereo not given) do in these assays?
UCH37 DUB inh: inactive

Results for Cc1cc(C=NNC(N)=O)c(C)n1C1CCCCC1 ?
UCH37 DUB inh: inactive

How did COc1ccc(Nc2nc3ccc(OC)cc3s2)cc1 do in these assays?
GRIN3A LBD mod: 28; PAFAH2 FP inh: inactive; PAFAH1B3 inh: inactive; PAFAH1B2 FP inh: inactive; pPAFAH inh: inactive; UCH37 DUB inh: inactive

How did CCC/C(=C1/c2ccccc2C(=O)N1c1ccccc1)c1ccc2[nH]ccc2c1 do in these assays?
GRIN3A LBD mod: 13.3; PAFAH2 FP inh: inactive; PAFAH1B3 inh: inactive; PAFAH1B2 FP inh: inactive; pPAFAH inh: inactive; UCH37 DUB inh: inactive

Results for CC(/C=C1\SC(=S)N(CCCC(=O)Nc2ccc(C(=O)O)c(O)c2)C1=O)=C\c1ccccc1 ?
GRIN3A LBD mod: inactive; pPAFAH inh: 30.8

Results for CCOc1ccc(N2C(=O)CSC2=NNC(=O)COc2ccc3ccccc3c2)cc1 ?
UCH37 DUB inh: inactive

How did COc1ccc(-n2cccc2/C=C2/NC(=O)N(c3cccc(Cl)c3)C2=O)cc1 do in these assays?
GRIN3A LBD mod: inactive; PAFAH2 FP inh: inactive; PAFAH1B3 inh: inactive; PAFAH1B2 FP inh: inactive; pPAFAH inh: inactive; UCH37 DUB inh: inactive

How did COc1cc(C)cc(C(=O)C=Cc2ccccc2)c1O do in these assays?
GRIN3A LBD mod: 16.9; PAFAH2 FP inh: inactive; PAFAH1B3 inh: inactive; PAFAH1B2 FP inh: inactive; UCH37 DUB inh: inactive

What do the screens show for `COc1ccccc1Nc1ccc(NS(=O)(=O)c2ccc(C(C)=O)cc2)cc1`?
GRIN3A LBD mod: inactive; PAFAH2 FP inh: inactive; PAFAH1B3 inh: inactive; PAFAH1B2 FP inh: inactive; pPAFAH inh: 34; UCH37 DUB inh: inactive

How did O=C(O)COc1ccccc1C=NNC(=O)C(O)c1ccccc1 (stereo not given) do in these assays?
UCH37 DUB inh: inactive

How did CNC(=O)N(O)C1N(N=Cc2cccs2)C(=S)SC1(C)C (stereo not given) do in these assays?
UCH37 DUB inh: inactive

What do the screens show for `CCn1c(SCC(=O)Nc2ccc(NC(C)=O)cc2)nc2c([nH]c3ccccc32)c1=O`?
GRIN3A LBD mod: 11.7; PAFAH2 FP inh: inactive; PAFAH1B3 inh: inactive; PAFAH1B2 FP inh: inactive; pPAFAH inh: inactive; UCH37 DUB inh: inactive

Results for CC1(C)C2CC=C(C=NNC(=O)c3ccc(O)cc3)C1C2 (stereo not given) ?
UCH37 DUB inh: inactive

Results for CCOc1ccc(N/C=C/C(=O)c2ccc(C)cc2)c([N+](=O)[O-])c1 ?
GRIN3A LBD mod: inactive; PAFAH2 FP inh: inactive; PAFAH1B3 inh: inactive; PAFAH1B2 FP inh: inactive; pPAFAH inh: inactive; UCH37 DUB inh: inactive

Results for CCOc1ccc(NC(=O)c2cccc3ccccc23)cc1 ?
GRIN3A LBD mod: 42; PAFAH2 FP inh: inactive; PAFAH1B3 inh: inactive; PAFAH1B2 FP inh: inactive; pPAFAH inh: inactive; UCH37 DUB inh: inactive

Results for O=C(NN=Cc1ccncc1)c1ccccc1 ?
UCH37 DUB inh: 31

How did CC(C)(C)C(=O)COC(=O)c1ccc2c(c1)C(=O)N(Cc1ccco1)C2=O do in these assays?
GRIN3A LBD mod: inactive; PAFAH2 FP inh: inactive; PAFAH1B3 inh: inactive; PAFAH1B2 FP inh: inactive; pPAFAH inh: inactive; UCH37 DUB inh: inactive
